ChEMBL document CHEMBL6153131, “Rational Design and Optimization of a Potent IDO1 Proteolysis Targeting Chimera (PROTAC)” (J Med Chem, 2025)
Activity calls are given as the source filed them. The rule behind the calls is not given here.

Columns and labels:
[1] = biological target: T1, Protein cereblon/Indoleamine 2,3-dioxygenase 1 (Homo sapiens, UniProt P14902+Q96SW2); assay: PROTAC activity at CRBN/IDO1 in human GBM43 cell assessed as induction of IDO1 degradation at 0.003 uM pretreated with IFN-gamma for 24 hrs followed by compound addition and measured after 24 hrs by Western blotting analysis (reference value: 100%); type: cell-based
Outline: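 GBM43 patient-derived cells given an extended dose range of PROTAC for 24 h. Protein analysed by Western blot for IDO1, and IFNγ-induced IDO1 normalised to untreated samples. n = 3 independent experiments; data as mean ± SEM.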
Target sequence in this assay (P14902 whole entry, looked up): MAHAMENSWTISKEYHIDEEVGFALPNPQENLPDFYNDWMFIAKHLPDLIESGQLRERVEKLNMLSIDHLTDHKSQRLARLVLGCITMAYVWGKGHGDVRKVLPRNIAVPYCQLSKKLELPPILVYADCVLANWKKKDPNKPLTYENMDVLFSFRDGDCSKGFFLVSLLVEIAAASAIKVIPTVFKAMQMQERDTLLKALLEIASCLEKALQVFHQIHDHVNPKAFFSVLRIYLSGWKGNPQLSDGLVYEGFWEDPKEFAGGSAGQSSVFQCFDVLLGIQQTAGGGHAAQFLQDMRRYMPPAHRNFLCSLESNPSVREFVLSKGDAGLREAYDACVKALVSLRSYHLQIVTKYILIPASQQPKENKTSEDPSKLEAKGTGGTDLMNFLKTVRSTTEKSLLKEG
Target sequence in this assay (Q96SW2 whole entry, looked up): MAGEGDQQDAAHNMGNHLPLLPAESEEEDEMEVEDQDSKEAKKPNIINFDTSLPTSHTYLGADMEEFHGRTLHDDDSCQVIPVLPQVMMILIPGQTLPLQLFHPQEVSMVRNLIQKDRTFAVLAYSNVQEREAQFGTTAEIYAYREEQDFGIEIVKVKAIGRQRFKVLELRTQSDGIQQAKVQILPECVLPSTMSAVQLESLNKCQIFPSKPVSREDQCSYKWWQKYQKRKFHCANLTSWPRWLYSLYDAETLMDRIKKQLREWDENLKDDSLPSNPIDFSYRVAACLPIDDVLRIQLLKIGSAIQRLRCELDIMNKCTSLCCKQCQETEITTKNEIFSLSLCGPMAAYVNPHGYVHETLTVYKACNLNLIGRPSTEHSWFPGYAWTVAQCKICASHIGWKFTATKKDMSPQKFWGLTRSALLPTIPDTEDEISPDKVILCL

SK-OV-3 = assay: Inhibition of kynurenine production in human SK-OV-3 cells pretreated with IFN-gamma for 24 hrs followed by compound addition and measured after 24 hrs by Ehrlich's reagent based analysis; type: functional, cell-based; conditions: dose 50-100 nM
[2] = biological target: T1, Protein cereblon/Indoleamine 2,3-dioxygenase 1; assay: PROTAC activity at CRBN/IDO1 in human U87 cells overexpressing GFP-fused IDO1 assessed as induction of IDO1 degradation pretreated with IFN-gamma for 24 hrs followed by compound addition and measured after 24 hrs by Western blotting analysis; type: cell-based; conditions: dose 50-100 nM
Outline: (§1)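 Cells had IDO1 induced with IFNγ, then were treated at the indicated concentrations for 24 h. Lines: PDX-6 and PDX-38 adult GBM PDX cells, U87 overexpressing GFP-fused IDO1, PC-3, KNS42, MDA-MB-231, SW-1990 and SKOV-3. Lysates probed for IDO1 and GAPDH by Western blot; representative of 3 separate replicates.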
Target sequence in this assay (P14902 whole entry, looked up): as the sequence (P14902 whole entry, looked up) above
Target sequence in this assay (Q96SW2 whole entry, looked up): as the sequence (Q96SW2 whole entry, looked up) above

[3] = biological target: T1, Protein cereblon/Indoleamine 2,3-dioxygenase 1; assay: PROTAC activity at CRBN/N-terminal HiBiT-tagged IDO1 (unknown origin) transfected in human U87 cells assessed as induction of IDO1 degradation pretreated with IFN-gamma for 24 hrs followed by compound addition and measured after 24 hrs by Nano-Glo HiBiT assay; type: cell-based
Outline: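 U87 cells carrying HiBiT knocked in by CRISPR/Cas9 at the IDO1 N-terminus, treated for 24 h. Degradation read as loss of luminescence. DC50 fitted from the lowest concentration up to maximal degradation, excluding hook-effect points; triplicate mean ± SD.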
Target sequence in this assay (P14902 whole entry): as the sequence (P14902 whole entry, looked up) above
Target sequence in this assay (Q96SW2 whole entry): as the sequence (Q96SW2 whole entry, looked up) above

PDX-6 = assay: Inhibition of kynurenine production in human PDX-6 cells pretreated with IFN-gamma for 24 hrs followed by compound addition and measured after 24 hrs by Ehrlich's reagent based analysis; type: functional, cell-based; conditions: dose 50-100 nM
[4] = Half life in female C57BL/6J mouse brain at 50 mg/kg, ip by LC-MS/MS analysis; type: ADME, organism-based
[5] = biological target: T1, Protein cereblon/Indoleamine 2,3-dioxygenase 1; assay: PROTAC activity at CRBN/IDO1 in human U87 cells assessed as induction of IDO1 degradation at 100 nM at 0.5 uM pretreated with IFN-gamma for 24 hrs followed by compound addition and measured after 24 hrs in presence of MLN4924 by Western blotting analysis; type: cell-based
Target sequence in this assay (P14902 whole entry, looked up): as the sequence (P14902 whole entry, looked up) above
Target sequence in this assay (Q96SW2 whole entry, looked up): as the sequence (Q96SW2 whole entry, looked up) above

[6] = biological target: T1, Protein cereblon/Indoleamine 2,3-dioxygenase 1; assay: PROTAC activity at CRBN/IDO1 in human PDX-6 cells assessed as induction of IDO1 degradation pretreated with IFN-gamma for 24 hrs followed by compound addition and measured after 24 hrs by Western blotting analysis; type: cell-based; conditions: dose 50-100 nM; outline: as §1
Target sequence in this assay (P14902 whole entry, looked up): as the sequence (P14902 whole entry, looked up) above
Target sequence in this assay (Q96SW2 whole entry, looked up): as the sequence (Q96SW2 whole entry, looked up) above

[7] = biological target: T1, Protein cereblon/Indoleamine 2,3-dioxygenase 1; assay: PROTAC activity at CRBN/IDO1 in human KNS-42 cells assessed as induction of IDO1 degradation pretreated with IFN-gamma for 24 hrs followed by compound addition and measured after 24 hrs by Western blotting analysis; type: cell-based; conditions: dose 50-100 nM; outline: as §1
Target sequence in this assay (P14902 whole entry, looked up): as the sequence (P14902 whole entry, looked up) above
Target sequence in this assay (Q96SW2 whole entry, looked up): as the sequence (Q96SW2 whole entry, looked up) above

[8] = biological target: T1, Protein cereblon/Indoleamine 2,3-dioxygenase 1; assay: PROTAC activity at CRBN/IDO1 in human U87 cells assessed as induction of IDO1 degradation by measuring remaining activity at 25 nM pretreated with IFN-gamma for 24 hrs followed by compound addition and measured after 24 hrs by Western blotting analysis (reference value: 100%); type: cell-based
Target sequence in this assay (P14902 whole entry, looked up): as the sequence (P14902 whole entry, looked up) above
Target sequence in this assay (Q96SW2 whole entry, looked up): as the sequence (Q96SW2 whole entry, looked up) above

[9] = biological target: T1, Protein cereblon/Indoleamine 2,3-dioxygenase 1; assay: PROTAC activity at CRBN/IDO1 in human U87 cells assessed as induction of IDO1 degradation at 50 to 100 nM pretreated with IFN-gamma for 24 hrs followed by compound addition and measured upto 72 hrs by Western blotting analysis; type: cell-based; conditions: dose 50-100 nM
Outline: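 U87 cells under single continuous PROTAC treatment (50 and 100 nM), sampled at multiple time points up to 72 h. IDO1 assessed by Western blot.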

U-87MG ATCC = assay: Inhibition of kynurenine production in human U87 cells overexpressing GFP-fused IDO1 cells pretreated with IFN-gamma for 24 hrs followed by compound addition and measured after 24 hrs by Ehrlich's reagent based analysis; type: functional, cell-based; conditions: dose 50-100 nM

C[C@@H](C(=O)Nc1cccc(OC2CCN(C(=O)CN3CCC(N4CCN(c5ccc6c(c5)C(=O)N(C5CCC(=O)NC5=O)C6=O)CC4)CC3)CC2)c1)[C@H]1CC[C@@H](c2ccnc3ccc(F)cc32)CC1 (some centres not stated)
Activity [1]: 75%
inhibition (SK-OV-3): Dose-dependent-effect
Activity [2]: Dose-dependent-effect
DC50 [3]: 4.5 nM
inhibition (PDX-6): Dose-dependent-effect
half-life [4]: 11.8 h
Activity [5]: inactive
Activity [6]: Dose-dependent-effect
Activity [7]: Dose-dependent-effect
Activity [8]: 35%
Activity [9]: Active
inhibition (U-87MG ATCC): Dose-dependent-effect
